Experimental data published in publication PMC4148169 (Journal of Medicinal Chemistry, 2014).
Structures can show the parent of a compound that is named as a salt. Where two headings read alike, the source gives them in different places.

What was measured:
[1] = cited from earlier work
[2] = tested on: human 3A4; conditions: cited from earlier work
[3] = tested on: 2C9; conditions: read-out: IC50 toward 2C9; cited from earlier work
[4] = tested on: T. cruzi Y luc strain; assay type: in vivo, Trypanosoma cruzi; conditions: posaconazole 20 mg/kg, ip, bid, 4 days; two independent experiments (A, B)
[5] = target: T1, CYP1A2 (Homo sapiens, UniProt P05177); assay: CYP inhibition in human liver microsomes, 1A2; assay type: in vitro ADME
T1 sequence (P05177 1-516): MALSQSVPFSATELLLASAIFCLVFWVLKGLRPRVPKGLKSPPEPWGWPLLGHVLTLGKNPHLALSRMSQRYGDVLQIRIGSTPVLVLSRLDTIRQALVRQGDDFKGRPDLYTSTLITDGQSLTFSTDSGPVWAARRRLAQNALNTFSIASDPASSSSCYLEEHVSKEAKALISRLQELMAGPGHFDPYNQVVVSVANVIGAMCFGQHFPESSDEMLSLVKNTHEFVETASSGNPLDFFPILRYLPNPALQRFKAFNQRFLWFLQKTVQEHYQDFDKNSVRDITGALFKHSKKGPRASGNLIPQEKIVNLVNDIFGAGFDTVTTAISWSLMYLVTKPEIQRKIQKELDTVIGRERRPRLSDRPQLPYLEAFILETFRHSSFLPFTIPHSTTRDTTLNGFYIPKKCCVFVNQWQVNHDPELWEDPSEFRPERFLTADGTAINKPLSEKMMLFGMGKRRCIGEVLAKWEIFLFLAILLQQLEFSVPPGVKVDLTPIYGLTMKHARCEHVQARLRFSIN

[6] = target: CYP3A4 (Homo sapiens, UniProt P08684); assay: CYP inhibition in human liver microsomes, 3A4; assay type: in vitro ADME
Chain of CYP3A4 (P08684 whole entry): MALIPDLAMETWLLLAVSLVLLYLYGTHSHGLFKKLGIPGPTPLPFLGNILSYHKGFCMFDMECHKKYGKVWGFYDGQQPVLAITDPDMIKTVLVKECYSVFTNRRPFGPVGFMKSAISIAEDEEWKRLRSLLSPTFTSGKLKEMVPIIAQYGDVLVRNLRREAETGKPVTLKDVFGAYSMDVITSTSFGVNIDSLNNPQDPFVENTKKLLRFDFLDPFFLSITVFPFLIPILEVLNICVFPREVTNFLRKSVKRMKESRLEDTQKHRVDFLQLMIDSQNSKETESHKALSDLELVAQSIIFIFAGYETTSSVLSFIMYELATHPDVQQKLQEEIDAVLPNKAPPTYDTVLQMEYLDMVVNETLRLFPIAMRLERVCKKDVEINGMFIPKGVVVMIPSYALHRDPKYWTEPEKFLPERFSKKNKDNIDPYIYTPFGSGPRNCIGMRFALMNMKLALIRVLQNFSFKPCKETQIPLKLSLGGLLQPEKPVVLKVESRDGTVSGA

[7] = target: CYP2C9 (Homo sapiens, UniProt P11712); assay: CYP inhibition in human liver microsomes, 2C9; assay type: in vitro ADME
Chain of CYP2C9 (P11712 whole entry): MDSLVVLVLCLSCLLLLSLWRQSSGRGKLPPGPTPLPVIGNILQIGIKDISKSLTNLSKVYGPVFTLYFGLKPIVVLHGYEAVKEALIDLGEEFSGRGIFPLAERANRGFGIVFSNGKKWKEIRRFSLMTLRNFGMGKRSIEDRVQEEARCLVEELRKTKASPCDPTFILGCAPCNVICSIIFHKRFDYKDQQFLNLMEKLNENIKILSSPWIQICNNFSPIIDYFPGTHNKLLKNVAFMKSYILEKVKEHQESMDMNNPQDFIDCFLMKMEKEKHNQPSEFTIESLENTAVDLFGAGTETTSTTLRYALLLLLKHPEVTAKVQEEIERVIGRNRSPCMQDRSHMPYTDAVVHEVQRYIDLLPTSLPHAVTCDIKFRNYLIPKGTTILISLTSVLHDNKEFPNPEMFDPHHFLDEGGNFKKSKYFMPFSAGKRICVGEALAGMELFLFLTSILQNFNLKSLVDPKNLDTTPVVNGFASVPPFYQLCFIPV

[8] = target: CYP2D6 (Homo sapiens, UniProt P10635); assay: CYP inhibition in human liver microsomes, 2D6; assay type: in vitro ADME
Chain of CYP2D6 (P10635 whole entry): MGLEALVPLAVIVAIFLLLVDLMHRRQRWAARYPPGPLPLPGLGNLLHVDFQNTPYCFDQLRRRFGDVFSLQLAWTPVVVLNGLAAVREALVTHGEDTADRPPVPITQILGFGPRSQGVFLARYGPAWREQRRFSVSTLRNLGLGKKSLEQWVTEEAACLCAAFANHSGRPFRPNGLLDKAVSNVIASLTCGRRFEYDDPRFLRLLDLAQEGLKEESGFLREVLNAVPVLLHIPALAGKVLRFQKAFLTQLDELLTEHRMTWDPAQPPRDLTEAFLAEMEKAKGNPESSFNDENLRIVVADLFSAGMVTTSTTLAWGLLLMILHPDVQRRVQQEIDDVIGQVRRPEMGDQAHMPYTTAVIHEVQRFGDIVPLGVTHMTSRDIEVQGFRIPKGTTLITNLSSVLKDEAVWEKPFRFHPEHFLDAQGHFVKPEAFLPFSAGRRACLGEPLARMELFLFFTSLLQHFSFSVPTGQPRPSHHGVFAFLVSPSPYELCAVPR

[9] = Single dose PK; assay type: in vivo; conditions: female, Swiss Webster, mouse, plasma, po, 50 mg/kg
In short: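 Eight-week-old female Swiss Webster mice were given one oral gavage dose of 50 mg/kg, formulated at 10 mg/mL in 20% solutol/80% water. Nine mice were dosed, with n = 3 plasma samples at about 0.25, 0.5, 1, 2, 4, 6, 8, 12 and 24 h. Plasma protein was precipitated with 5 volumes of acetonitrile and filtered through 0.2 μm, then quantified by LC-MS/MS.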

[10] = Solubility in oral dosing vehicles; assay type: physicochemical; conditions: oral dosing vehicle
[11] = read-out: IC50 against human 3A4, ref 35
[12] = read-out: IC50 against human 3A4, ref 67

CCO.C[C@@H](c1nc(-c2ccc(C#N)cc2)cs1)[C@@](Cn1cncn1)(OCOP(=O)(O)O)c1ccc(F)cc1F.NCCCC[C@H](N)C(=O)O [E1224]
half-life in humans [1]: measured in days

O=C([C@@H](c1ccc(Cl)cc1)c1cccnc1)N1CCN(c2ccc(C(F)(F)F)cc2)CC1 [EPL-BS1246]
IC50 ([2]; read-out: IC50 toward 3A4): ≥ 20000 nM
IC50 [3]: 8000 to 9000 nM

CC[C@@H]([C@H](C)O)n1ncn(-c2ccc(N3CCN(c4ccc(OC[C@@H]5CO[C@@](Cn6cncn6)(c6ccc(F)cc6F)C5)cc4)CC3)cc2)c1=O [Posaconazole]
IC50 [2, 11]: 350 nM
IC50 [2, 12]: 120 nM
inhibition of parasitemia, positive control [4]: 94–99%
half-life in humans [1]: measured in days
inhibition at 1 µM [5]: -11%
inhibition at 1 µM [6]: 68%
inhibition at 1 µM [7]: -3%
inhibition at 1 µM [8]: -9%

O=C(N[C@H](Cc1c[nH]c2ccccc12)C(=O)Nc1ccncc1)c1ccc(-c2ccc(F)c(F)c2)cc1F [compound 2, (R)-N-(3-(1H-Indol-3-yl)-1-oxo-1-(pyridin-4-ylamino)propan-2-yl)-3,3′,4′-trifluoro-[1,1′-biphenyl]-4-carboxamide]
half-life [9]: < 3.3 h

O=C(N[C@H](Cc1c[nH]c2ccccc12)C(=O)Nc1ccncc1)c1ccc(-c2ccc(F)c(C(F)(F)F)c2)cc1F [compound 6, (R)-N-(3-(1H-Indol-3-yl)-1-oxo-1-(pyridin-4-ylamino)propan-2-yl)-3,4′-difluoro-3′-(trifluoromethyl)-[1,1′-biphenyl]-4-carboxamide]
half-life [9]: < 3.3 h

O=C(N[C@H](Cc1c[nH]c2ccccc12)C(=O)Nc1ccncc1)c1ccc(-c2ccc(F)c(Cl)c2)cc1F [compound 7, (R)-N-(3-(1H-Indol-3-yl)-1-oxo-1-(pyridin-4-ylamino)propan-2-yl)-3′-chloro-3,4′-difluoro-[1,1′-biphenyl]-4-carboxamide hydrochloride]
solubility in 20% HPβCD [10]: fully soluble

CC(=O)N1CCN(c2ccc(OCC3COC(Cn4ccnc4)(c4ccc(Cl)cc4Cl)O3)cc2)CC1 (stereo not shown) [ketoconazole]
IC50 [2, 11]: 40 nM
IC50 [2, 12]: 8 nM
